{"data": "Assay results gathered from unrelated publications", "effect on": "cell growth or viability", "note": "Compare with care: the assays were run in different laboratories."}
{"SMILES": "COc1cc2c3c(n(CCCNC(C)C)c(=O)c2cc1OC)-c1nc2c(cc1C3=O)OCO2", "cell line": "L-363", "technique": "MTS", "time": "72 h", "IC50 [nM]": 126}
{"SMILES": "Cc1nc(Nc2ccc3c(c2)/C(=C/c2ccccc2C)C(=O)N3C)c2ccccc2n1", "cell line": "H22", "technique": "MTT", "IC50 [nM]": 4780}
{"SMILES": "COc1cc2c3c(n(CCCN4CCOCC4)c(=O)c2cc1OC)-c1nc2c(cc1C3=O)OCO2", "cell line": "L-363", "technique": "MTS", "time": "72 h", "IC50 [nM]": 342}
{"SMILES": "Nc1ccc(/C=C/C(=O)N2CCc3c(oc4c(-c5ccc(F)cc5)cc(-c5ccc(C(=O)N6CCOCC6)nn5)cc34)C2)cn1", "cell line": "U2OS", "technique": "CCK-8", "time": "72 h", "IC50 [nM]": 730}
{"SMILES": "Cc1nc(Nc2ccc3c(c2)/C(=C/c2ccccc2C)C(=O)N3)c2ccccc2n1", "cell line": "H22", "technique": "MTT", "IC50 [nM]": 9920}
{"SMILES": "Nc1ccc(/C=C/C(=O)N2CCc3c(oc4c(-c5ccc(F)cc5)cc(-c5ccc(C(=O)N6CCC(F)(F)CC6)nn5)cc34)C2)cn1", "cell line": "U2OS", "technique": "CCK-8", "time": "72 h", "IC50 [nM]": 640}
{"SMILES": "COc1cc2ncnc(Nc3ccc4c(c3)/C(=C/c3ccccc3)C(=O)N4)c2cc1OC", "cell line": "H22", "technique": "MTT", "IC50 [nM]": "> 50000"}
{"SMILES": "CN1CCC(NC(=O)c2ccc(-c3cc(-c4ccsc4)c4oc5c(c4c3)CCN(C(=O)/C=C/c3ccc(N)nc3)C5)nn2)C(F)(F)C1 (stereo not drawn)", "cell line": "U2OS", "technique": "CCK-8", "time": "72 h", "IC50 [nM]": 1200}
{"SMILES": "COc1cc2ncnc(N(C)c3ccc4c(c3)/C(=C/c3ccccc3)C(=O)N4C)c2cc1OC (mixture of isomers)", "cell line": "H22", "technique": "MTT", "IC50 [nM]": 4960}
{"SMILES": "C=CC(=O)N1CCN(c2nc(=O)n(-c3c(C)ccnc3C(C)C)c3nc(-c4c(O)cccc4F)c(F)cc23)[C@@H](C)C1", "cell line": "NCI-H1792", "technique": "ATP luminescence", "IC50 [nM]": "> 1000"}
{"SMILES": "Cc1nc(Nc2ccc3c(c2)C(C)(C)C(=O)N3)c2ccccc2n1", "cell line": "H22", "technique": "MTT", "IC50 [nM]": "> 50000"}
{"SMILES": "O=C(C=Cc1ccccc1)Nc1cc(-c2ccnc(N3CCOCC3)c2)ccn1", "cell line": "HeLa", "technique": "MTT", "time": "72 h", "IC50 [nM]": 402}
{"SMILES": "C=CC(=O)NC1CCN(c2ncc3ncnc(Nc4ccc(Oc5ccc6c(c5)ncn6C)c(C)c4)c3n2)CC1", "cell line": "SNU-216", "IC50 [nM]": 18.2}
{"SMILES": "COc1cc2c3c(n(CCCNCCO)c(=O)c2cc1OC)-c1nc2c(cc1C3=O)OCO2", "cell line": "L-363", "technique": "MTS", "time": "72 h", "IC50 [nM]": 154}
{"SMILES": "CC1(C)CCC2(CC1)N[C@@H](C(=O)N[C@@H]1CC[C@@H](C(N)=O)OC1)[C@H](c1ccnc(Cl)c1F)[C@]21C(=O)Nc2cc(Cl)ccc21", "cell line": "U2OS", "technique": "resazurin", "time": "72 h", "IC50 [nM]": "> 2000"}
